From ChEMBL document CHEMBL3526048, “In vitro metabolism of rivoglitazone, a novel peroxisome proliferator-activated receptor γ agonist, in rat, monkey, and human liver microsomes and freshly isolated hepatocytes” (Drug Metab Dispos, 2011)

How the values were obtained:
[1] = molecular target: T1, UDP-glucuronosyltransferase 1A10 (Homo sapiens, UniProt Q9HAW8); test: Activity of human UGT1A10 expressed in microsomes isolated from baculovirus infected insect cell assessed as enzyme-mediated 2-mercapto-3-(4-((6-methoxy-1-methyl-1H-benzo[d]imidazol-2-yl)methoxy)phenyl)propanoic acid formation at 20 uM after 4 hrs by radio-HPLC/LC-MS/MS analysis in presence of UDPGA; format: ADME
T1 sequence (Q9HAW8 whole entry): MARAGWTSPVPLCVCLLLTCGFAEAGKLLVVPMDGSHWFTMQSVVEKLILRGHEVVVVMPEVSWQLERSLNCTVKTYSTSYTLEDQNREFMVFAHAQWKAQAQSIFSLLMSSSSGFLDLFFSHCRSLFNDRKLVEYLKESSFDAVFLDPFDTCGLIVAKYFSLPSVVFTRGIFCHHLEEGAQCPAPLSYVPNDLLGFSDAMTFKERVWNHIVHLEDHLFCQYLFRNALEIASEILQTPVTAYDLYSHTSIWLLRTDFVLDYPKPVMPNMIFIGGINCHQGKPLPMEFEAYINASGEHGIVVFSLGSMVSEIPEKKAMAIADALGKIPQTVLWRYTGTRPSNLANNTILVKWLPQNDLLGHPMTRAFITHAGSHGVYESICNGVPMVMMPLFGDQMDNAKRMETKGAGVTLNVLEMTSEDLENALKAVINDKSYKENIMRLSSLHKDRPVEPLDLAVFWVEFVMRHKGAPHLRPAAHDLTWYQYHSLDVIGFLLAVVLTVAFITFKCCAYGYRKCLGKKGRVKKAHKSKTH
How it was run: (§1)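 Alamethicin (50 μg/mg protein, 15 min on ice) pretreated expressed human UGT microsomes (1 mg/ml protein) from baculovirus-infected insect cells. Incubation with [¹⁴C]rivoglitazone (20 μM) in 100 mM Tris-HCl (pH 7.5) with 10 mM MgCl₂, started by 5 mM UDPGA, 4 h at 37°C with shaking. UGT insect-cell control supersomes were run alongside. Acetonitrile stop, concentrated supernatant analysed by radio-HPLC, LC-MS and LC-MS/MS.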

[2] = molecular target: T2, UDP-glucuronosyltransferase 1A8 (Homo sapiens, UniProt Q9HAW9); test: Activity of human UGT1A8 expressed in microsomes isolated from baculovirus infected insect cell assessed as enzyme-mediated (2S,3S,4S,5R,6R)-3,4,5-trihydroxy-6-(5-(4-((6-methoxy-1-methyl-1H-benzo[d]imidazol-2-yl)methoxy)benzyl)-2,4-dioxothiazolidin-3-yl)tetrahydro-2H-pyran-2-carboxylic acid formation at 20 uM after 4 hrs by radio-HPLC/LC-MS/MS analysis in presence of UDPGA; format: ADME
T2 sequence (Q9HAW9 whole entry): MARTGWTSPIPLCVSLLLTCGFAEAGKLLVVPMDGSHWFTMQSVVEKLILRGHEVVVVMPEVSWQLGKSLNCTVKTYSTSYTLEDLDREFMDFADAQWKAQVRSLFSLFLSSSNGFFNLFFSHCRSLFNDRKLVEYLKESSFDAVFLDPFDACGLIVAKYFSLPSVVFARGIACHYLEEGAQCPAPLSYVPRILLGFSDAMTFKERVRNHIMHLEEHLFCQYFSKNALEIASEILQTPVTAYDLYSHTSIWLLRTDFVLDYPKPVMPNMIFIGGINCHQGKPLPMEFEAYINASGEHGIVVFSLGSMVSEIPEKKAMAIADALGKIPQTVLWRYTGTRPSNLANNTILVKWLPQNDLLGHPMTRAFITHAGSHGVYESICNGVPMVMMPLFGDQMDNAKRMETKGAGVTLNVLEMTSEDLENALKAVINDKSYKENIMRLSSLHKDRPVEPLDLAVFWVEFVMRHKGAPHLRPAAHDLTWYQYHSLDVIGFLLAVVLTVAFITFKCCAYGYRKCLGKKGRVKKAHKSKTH

Liver microsome = test: Drug metabolism in human liver microsomes assessed as formation of 2-hydroxy-3-(4-((6-methoxy-1-methyl-1H-benzo[d]imidazol-2-yl)methoxy)phenyl)propanamide at 20 uM after 2 hrs by radio-HPLC/LC-MS/MS analysis in presence of NADPH-generating system and NADPH-generating system/SAM; format: ADME
[3] = molecular target: T3, UDP-glucuronosyltransferase 1A1 (Homo sapiens, UniProt P22309); test: Activity of human UGT1A1 expressed in microsomes isolated from baculovirus infected insect cell assessed as enzyme-mediated 2-mercapto-3-(4-((6-methoxy-1-methyl-1H-benzo[d]imidazol-2-yl)methoxy)phenyl)propanoic acid formation at 20 uM after 4 hrs by radio-HPLC/LC-MS/MS analysis in presence of UDPGA; format: ADME; how it was run: as §1
T3 sequence (P22309 whole entry): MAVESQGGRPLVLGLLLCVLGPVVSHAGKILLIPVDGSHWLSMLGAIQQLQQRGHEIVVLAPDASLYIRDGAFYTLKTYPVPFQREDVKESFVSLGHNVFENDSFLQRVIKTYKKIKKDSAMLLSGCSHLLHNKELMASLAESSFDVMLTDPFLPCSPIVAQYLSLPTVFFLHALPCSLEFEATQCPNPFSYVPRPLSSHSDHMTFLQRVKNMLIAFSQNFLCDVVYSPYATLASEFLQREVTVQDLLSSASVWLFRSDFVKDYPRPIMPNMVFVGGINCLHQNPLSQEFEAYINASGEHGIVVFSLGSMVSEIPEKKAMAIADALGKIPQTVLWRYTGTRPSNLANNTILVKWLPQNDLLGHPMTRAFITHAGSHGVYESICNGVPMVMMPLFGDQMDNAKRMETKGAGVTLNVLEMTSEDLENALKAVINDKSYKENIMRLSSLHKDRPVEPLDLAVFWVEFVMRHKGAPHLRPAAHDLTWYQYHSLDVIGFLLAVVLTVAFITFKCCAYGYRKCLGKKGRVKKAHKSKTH

[4] = Drug metabolism in human hepatocytes assessed as formation of 5-(4-((6-hydroxy-1-methyl-1H-benzo[d]imidazol-2-yl)methoxy)benzyl)thiazolidine-2,4-dione at 30 uM after 3 hrs by radio-HPLC/LC-MS/MS analysis in presence of NADPH-generating system and NADPH-generating system/SAM; format: ADME, cell-based, Hepatocyte
[5] = molecular target: T4, UDP-glucuronosyltransferase 2B15 (Homo sapiens, UniProt P54855); test: Activity of human UGT2B15 expressed in microsomes isolated from baculovirus infected insect cell assessed as enzyme-mediated 2-mercapto-3-(4-((6-methoxy-1-methyl-1H-benzo[d]imidazol-2-yl)methoxy)phenyl)propanoic acid formation at 20 uM after 4 hrs by radio-HPLC/LC-MS/MS analysis in presence of UDPGA; format: ADME
T4 sequence (P54855 whole entry): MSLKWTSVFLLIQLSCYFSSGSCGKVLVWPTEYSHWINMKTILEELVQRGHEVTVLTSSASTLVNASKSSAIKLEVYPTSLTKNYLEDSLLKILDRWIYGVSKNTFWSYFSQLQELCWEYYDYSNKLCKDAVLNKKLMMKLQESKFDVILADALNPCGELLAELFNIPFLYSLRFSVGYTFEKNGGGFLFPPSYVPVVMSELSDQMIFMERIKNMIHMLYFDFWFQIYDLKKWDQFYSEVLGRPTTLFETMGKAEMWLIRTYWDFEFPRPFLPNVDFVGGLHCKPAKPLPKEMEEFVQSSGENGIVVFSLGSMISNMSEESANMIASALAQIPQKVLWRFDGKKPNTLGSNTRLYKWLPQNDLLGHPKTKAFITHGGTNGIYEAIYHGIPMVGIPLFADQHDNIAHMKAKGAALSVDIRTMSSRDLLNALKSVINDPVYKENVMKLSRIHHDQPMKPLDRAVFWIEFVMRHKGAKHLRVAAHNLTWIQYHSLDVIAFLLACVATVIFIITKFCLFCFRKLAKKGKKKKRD

## COc1ccc2nc(COc3ccc(C[14CH]4SC(=O)NC4=O)cc3)n(C)c2c1.Cl (racemic)
[1]
  Drug metabolism: metabolite_not_detected
[2]
  Drug metabolism: metabolite_not_detected
Liver microsome
  Drug metabolism: metabolite_detected
[3]
  Drug metabolism: metabolite_not_detected
[4]
  Drug metabolism: metabolite_detected
[5]
  Drug metabolism: metabolite_not_detected
